Data: ChEMBL document CHEMBL3085739, “Design, synthesis, and biological evaluation of 2-oxo-3,4-dihydropyrimido[4,5-d]pyrimidinyl derivatives as new irreversible epidermal growth factor receptor inhibitors with improved pharmacokinetic properties” (J Med Chem, 2013)
Activity calls are given as the source filed them. No cut-off for these calls is given here.

What was measured:
NCI-H1975 = assay: Effect on GADPH protein level in human NCI-H1975 cells at 3 to 330 nM after 2 hrs by Western blotting analysis; type: functional, cell-based
[1] = molecular target: T1, Dual specificity mitogen-activated protein kinase kinase 5 (Homo sapiens) (UniProt Q13163); assay: Binding affinity to MEK5 (unknown origin)
T1 sequence (whole entry): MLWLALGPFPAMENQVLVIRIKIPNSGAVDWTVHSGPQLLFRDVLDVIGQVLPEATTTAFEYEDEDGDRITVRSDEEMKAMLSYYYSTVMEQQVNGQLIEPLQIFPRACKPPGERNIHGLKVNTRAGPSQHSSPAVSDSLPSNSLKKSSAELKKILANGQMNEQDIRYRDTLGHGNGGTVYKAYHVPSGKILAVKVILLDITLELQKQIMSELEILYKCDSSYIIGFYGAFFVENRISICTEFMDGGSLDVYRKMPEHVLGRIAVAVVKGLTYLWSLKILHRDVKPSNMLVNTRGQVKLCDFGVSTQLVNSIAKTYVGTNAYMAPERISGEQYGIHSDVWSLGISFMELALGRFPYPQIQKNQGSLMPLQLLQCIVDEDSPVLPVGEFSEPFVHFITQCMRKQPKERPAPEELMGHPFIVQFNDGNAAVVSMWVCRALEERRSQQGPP

[2] = test system: Epidermal growth factor receptor (Homo sapiens), P00533 [L858R,T790M]; details: NCI-H1975, 33 nM
Epidermal growth factor receptor (Homo sapiens), P00533 [L858R,T790M], sequence (P00533 whole entry T790M/L858R, looked up): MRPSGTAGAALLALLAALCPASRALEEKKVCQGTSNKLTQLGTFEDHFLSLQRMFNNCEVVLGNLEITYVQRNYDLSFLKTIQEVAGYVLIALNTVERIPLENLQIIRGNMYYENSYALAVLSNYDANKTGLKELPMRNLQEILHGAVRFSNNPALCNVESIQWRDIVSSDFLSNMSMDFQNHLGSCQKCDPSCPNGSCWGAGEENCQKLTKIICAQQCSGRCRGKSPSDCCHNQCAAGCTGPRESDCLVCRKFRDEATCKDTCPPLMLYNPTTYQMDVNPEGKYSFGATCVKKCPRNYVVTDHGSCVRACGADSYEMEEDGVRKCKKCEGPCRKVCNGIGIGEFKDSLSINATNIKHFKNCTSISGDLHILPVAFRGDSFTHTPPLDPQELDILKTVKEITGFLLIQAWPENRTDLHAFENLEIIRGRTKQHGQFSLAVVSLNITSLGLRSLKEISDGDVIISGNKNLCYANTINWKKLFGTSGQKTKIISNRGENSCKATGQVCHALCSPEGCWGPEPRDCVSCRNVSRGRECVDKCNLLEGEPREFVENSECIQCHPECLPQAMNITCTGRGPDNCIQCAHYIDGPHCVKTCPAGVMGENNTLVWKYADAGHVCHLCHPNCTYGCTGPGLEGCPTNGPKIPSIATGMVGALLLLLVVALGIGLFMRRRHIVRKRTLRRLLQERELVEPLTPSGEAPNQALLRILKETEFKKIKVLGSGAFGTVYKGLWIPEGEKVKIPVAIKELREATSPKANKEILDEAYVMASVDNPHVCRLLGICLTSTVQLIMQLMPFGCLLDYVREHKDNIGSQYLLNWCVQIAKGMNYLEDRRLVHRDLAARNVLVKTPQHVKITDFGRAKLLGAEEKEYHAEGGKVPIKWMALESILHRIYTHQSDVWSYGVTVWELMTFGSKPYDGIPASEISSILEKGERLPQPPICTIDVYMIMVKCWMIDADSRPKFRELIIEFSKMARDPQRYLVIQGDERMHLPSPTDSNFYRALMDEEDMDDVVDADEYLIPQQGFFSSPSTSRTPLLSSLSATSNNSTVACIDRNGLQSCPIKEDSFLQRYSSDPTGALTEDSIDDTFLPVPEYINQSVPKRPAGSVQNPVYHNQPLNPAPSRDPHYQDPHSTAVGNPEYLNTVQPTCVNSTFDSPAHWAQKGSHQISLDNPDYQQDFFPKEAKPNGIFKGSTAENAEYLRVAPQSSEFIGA

[3] = molecular target: Epidermal growth factor receptor (Homo sapiens, UniProt P00533, L858R/T790M); assay: Binding affinity to EGFR L858R/T790M double mutant (unknown origin)
Epidermal growth factor receptor, sequence (P00533 25-1210 T790M/L858R limits assumed): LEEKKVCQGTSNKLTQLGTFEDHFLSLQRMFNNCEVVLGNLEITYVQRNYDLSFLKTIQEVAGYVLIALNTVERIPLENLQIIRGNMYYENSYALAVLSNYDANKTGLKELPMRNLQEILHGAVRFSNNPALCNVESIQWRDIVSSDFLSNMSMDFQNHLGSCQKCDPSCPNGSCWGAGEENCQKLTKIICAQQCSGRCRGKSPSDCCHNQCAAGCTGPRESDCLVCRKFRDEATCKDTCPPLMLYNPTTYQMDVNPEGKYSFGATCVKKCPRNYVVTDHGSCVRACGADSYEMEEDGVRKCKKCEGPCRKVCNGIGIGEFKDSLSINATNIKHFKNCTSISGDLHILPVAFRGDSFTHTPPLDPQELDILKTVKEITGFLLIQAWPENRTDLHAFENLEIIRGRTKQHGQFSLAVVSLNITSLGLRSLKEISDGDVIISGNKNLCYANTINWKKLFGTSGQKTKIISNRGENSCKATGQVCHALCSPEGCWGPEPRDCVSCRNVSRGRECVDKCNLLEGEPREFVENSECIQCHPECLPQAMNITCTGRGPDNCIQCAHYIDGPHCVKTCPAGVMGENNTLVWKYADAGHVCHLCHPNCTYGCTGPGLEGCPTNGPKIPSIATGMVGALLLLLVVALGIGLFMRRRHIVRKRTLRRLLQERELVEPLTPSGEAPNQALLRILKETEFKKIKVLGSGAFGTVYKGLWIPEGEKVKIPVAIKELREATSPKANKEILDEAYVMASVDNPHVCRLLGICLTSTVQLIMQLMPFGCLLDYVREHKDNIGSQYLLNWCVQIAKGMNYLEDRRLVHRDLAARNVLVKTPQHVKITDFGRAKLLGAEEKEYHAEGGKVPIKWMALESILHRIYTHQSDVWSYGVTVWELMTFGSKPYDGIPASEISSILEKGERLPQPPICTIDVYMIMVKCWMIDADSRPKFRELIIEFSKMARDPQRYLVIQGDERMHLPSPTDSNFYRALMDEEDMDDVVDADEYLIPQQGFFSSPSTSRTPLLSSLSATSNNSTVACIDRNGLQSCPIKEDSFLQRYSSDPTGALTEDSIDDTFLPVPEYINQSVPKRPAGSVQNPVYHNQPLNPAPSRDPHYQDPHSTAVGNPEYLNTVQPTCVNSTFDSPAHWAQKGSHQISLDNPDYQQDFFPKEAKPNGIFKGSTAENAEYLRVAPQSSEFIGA

[4] = Antiproliferative activity against human H460 cells expressing wild-type EGFR after 72 hrs by MTS assay; type: cell-based; details: NCI-H460, 72 h
Method in brief: (§1)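 MTS proliferation assay: cells exposed to compound for 72 h at six concentrations (0.1 nM to 10 μM), each concentration run six times. Cell number per line set to give an absorbance of 0.5–1.2 at […]. IC50 from a nonlinear sigmoidal dose–response fit. Values are means of at least three independent experiments.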

NCI-H358 = assay: Antiproliferative activity against human NCI-H358 cells expressing wild-type EGFR after 72 hrs by MTS assay; type: cell-based; details: NCI-H358, 72 h
[5] = molecular target: Receptor-type tyrosine-protein kinase FLT3 (Homo sapiens) (UniProt P36888); assay: Binding affinity to FLT3 (unknown origin)
Receptor-type tyrosine-protein kinase FLT3 (Homo sapiens), sequence (P36888 whole entry): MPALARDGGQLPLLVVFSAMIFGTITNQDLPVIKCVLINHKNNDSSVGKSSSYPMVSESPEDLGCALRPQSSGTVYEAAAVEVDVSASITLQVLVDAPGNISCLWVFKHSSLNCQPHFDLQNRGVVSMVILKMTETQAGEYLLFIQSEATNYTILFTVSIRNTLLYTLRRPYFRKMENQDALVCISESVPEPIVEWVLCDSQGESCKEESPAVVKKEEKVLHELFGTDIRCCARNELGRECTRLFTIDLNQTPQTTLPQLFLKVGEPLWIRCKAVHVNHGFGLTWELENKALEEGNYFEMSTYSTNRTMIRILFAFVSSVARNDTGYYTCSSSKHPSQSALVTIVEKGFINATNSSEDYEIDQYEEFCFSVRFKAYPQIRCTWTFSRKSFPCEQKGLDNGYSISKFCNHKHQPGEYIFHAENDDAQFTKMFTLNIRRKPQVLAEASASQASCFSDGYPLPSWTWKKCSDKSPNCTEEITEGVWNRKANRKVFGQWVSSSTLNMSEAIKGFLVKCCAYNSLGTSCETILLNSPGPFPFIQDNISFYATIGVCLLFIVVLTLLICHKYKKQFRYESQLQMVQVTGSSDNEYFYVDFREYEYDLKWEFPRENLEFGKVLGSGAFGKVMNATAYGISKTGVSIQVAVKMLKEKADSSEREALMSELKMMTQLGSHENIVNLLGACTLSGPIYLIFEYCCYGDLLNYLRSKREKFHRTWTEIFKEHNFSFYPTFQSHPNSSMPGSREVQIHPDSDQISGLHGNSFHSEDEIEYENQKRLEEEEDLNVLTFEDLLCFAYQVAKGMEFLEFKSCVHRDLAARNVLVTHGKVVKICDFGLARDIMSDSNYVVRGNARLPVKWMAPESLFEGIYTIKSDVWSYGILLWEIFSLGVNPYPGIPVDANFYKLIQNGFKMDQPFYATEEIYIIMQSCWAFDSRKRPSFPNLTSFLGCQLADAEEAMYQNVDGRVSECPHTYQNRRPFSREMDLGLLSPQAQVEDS

[6] = molecular target: Tyrosine-protein kinase Blk (Homo sapiens) (UniProt P51451); assay: Binding affinity to BLK (unknown origin)
Tyrosine-protein kinase Blk (Homo sapiens), sequence (P51451 2-505 limits assumed): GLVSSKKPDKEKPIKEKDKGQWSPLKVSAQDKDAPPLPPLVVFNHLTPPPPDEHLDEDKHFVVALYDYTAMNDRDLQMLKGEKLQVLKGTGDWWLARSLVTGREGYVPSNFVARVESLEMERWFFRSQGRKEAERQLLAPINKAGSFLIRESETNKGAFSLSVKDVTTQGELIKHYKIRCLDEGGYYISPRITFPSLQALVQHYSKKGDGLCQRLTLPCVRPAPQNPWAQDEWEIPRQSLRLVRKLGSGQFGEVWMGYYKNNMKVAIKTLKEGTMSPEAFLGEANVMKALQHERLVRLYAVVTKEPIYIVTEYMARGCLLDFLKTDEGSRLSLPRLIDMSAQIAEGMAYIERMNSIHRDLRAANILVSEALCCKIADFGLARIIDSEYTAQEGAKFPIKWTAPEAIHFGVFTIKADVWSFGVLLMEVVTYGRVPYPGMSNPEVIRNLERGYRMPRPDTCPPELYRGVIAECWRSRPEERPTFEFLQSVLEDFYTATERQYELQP

[7] = molecular target: Tyrosine-protein kinase ABL1 (Homo sapiens) (UniProt P00519); assay: Binding affinity to ABL1 (unknown origin)
Tyrosine-protein kinase ABL1 (Homo sapiens), sequence (P00519 whole entry): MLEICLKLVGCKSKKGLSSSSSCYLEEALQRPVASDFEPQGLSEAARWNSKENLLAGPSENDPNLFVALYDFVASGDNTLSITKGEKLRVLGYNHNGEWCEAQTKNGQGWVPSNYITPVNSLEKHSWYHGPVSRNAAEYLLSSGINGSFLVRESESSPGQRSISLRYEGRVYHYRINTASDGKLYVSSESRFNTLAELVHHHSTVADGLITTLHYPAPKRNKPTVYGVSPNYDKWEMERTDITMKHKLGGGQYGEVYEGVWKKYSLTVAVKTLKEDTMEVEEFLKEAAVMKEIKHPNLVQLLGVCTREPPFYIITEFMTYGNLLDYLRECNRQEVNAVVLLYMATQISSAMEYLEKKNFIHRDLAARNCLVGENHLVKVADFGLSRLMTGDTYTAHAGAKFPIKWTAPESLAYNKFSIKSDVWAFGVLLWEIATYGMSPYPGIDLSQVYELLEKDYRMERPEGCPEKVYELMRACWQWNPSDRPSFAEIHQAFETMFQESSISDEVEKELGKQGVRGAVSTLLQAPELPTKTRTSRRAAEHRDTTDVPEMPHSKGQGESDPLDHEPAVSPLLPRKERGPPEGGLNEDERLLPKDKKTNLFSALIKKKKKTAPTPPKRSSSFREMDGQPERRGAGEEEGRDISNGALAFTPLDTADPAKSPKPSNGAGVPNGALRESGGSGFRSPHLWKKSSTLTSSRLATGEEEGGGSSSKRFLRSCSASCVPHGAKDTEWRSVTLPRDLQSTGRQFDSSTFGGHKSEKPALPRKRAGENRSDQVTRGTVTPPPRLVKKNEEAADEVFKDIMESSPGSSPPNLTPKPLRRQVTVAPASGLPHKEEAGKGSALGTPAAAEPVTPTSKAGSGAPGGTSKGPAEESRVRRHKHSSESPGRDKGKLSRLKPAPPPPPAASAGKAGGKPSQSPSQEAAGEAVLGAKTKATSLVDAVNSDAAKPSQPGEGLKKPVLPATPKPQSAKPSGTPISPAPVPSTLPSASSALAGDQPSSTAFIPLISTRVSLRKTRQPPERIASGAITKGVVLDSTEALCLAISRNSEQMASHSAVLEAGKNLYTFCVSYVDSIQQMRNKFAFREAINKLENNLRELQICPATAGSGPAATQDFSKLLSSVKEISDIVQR

[8] = molecular target: T2, Tyrosine-protein kinase JAK3 (Homo sapiens) (UniProt P52333); assay: Binding affinity to JAK3 (unknown origin)
T2 sequence (whole entry): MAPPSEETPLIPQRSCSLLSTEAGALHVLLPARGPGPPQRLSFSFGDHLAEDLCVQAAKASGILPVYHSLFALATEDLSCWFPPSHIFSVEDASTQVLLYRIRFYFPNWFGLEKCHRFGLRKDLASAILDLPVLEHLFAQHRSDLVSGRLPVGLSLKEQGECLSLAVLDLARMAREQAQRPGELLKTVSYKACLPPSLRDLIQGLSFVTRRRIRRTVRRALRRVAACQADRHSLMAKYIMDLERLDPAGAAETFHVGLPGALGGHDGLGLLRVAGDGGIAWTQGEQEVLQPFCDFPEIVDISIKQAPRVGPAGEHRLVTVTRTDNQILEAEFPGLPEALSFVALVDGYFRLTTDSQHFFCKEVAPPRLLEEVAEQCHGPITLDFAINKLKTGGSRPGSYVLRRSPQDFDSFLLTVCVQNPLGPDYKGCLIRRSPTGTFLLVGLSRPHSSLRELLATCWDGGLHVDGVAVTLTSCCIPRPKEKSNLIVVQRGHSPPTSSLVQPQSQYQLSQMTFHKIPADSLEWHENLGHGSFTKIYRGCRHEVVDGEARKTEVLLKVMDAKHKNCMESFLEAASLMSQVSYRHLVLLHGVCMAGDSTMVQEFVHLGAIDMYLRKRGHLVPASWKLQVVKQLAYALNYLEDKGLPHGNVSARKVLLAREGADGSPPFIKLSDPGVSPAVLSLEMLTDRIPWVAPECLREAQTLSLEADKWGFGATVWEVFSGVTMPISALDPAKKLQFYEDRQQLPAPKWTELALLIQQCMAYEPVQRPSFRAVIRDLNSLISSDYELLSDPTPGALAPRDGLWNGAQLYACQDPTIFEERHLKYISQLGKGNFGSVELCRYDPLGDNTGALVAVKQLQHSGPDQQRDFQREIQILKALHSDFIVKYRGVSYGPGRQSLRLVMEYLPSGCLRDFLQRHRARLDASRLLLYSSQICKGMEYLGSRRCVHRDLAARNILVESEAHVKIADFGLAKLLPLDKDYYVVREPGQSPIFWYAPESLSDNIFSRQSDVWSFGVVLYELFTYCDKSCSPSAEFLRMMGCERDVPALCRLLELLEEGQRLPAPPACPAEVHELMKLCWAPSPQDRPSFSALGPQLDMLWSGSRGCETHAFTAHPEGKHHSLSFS

[9] = Antiproliferative activity against human HCC827 cells expressing EGFR E746 to A750 deletion mutant after 72 hrs by MTS assay; type: functional, cell-based; details: HCC827, 72 h; method in brief: as §1
[10] = Cmax in Sprague-Dawley rat at 5 mg/kg, iv by LC/MS analysis; type: ADME, organism-based; parameters: dose 5 mg/kg, route intravenous; details: in vivo
Method in brief: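 Male Sprague-Dawley rats (180−220 g), n = 4 per route, single iv dose 5 mg/kg or oral gavage 25 mg/kg. Vehicle was 2% DMSO, 4% EtOH, 4% castor oil, 90% H2O. Orbital sinus blood was taken from 2 min to 72 h into heparinized tubes. Plasma levels were measured by LC/MS with propranolol internal standard and analysed by pharmacokinetic modelling.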

Question: With `C=CC(=O)N1CC[C@H](N2C(=O)N(c3ccccc3)Cc3cnc(Nc4ccc(N5CCN(C)CC5)c(C)c4)nc32)C1` as the compound, how does the Activity (NCI-H1975) read?
Answer: inactive

Question: And the Activity [1]?
Answer: Active

Question: What about the inhibition [2] of the same compound?
Answer: Active

Question: And the Kd [3]?
Answer: 1.4 nM

Question: And the IC50 [4]?
Answer: 16000 nM

Question: And the IC50 (NCI-H358)?
Answer: > 20000 nM

Question: And the Activity [5]?
Answer: Active

Question: And the Activity [6]?
Answer: Active

Question: And the Activity [7]?
Answer: Active

Question: What about the Activity [8] of the same compound?
Answer: Active

Question: What about the IC50 [9] of the same compound?
Answer: 5 nM

Question: And the Cmax [10]?
Answer: 3980 ng/mL
